The target of this experiment is Potassium channel subfamily K member 3 (Rattus norvegicus) (UniProt O54912). In words: inhibition of rat KCNK3 channel, SAR follow-up, selectivity assay for KCNK9 inhibitor project, cell-based, FluxOR thallium flux, CRC set 2 (AID 623912). Particulars: KCNK3-expressing cells, FluxOR thallium flux fluorescence. In a few lines:
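Material: tetracycline-induced CHO cells expressing rat KCNK3 potassium channel / Probe or stimulus: Tl+/K+ sulfate stimulus buffer (5x stock) / Dosing: compound concentration-response series / Schedule: 90 min FluxOR loading, 20 min compound, 10+110 s recording / Technique: FluxOR Tl+ flux fluorescence / Read-out: IC50 from normalized flux signal / Replicates: at least duplicate concentration-response curves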

We go through one molecule from PubChem BioAssay AID623912 (Johns Hopkins Ion Channel Center, 2012).

Potassium channel subfamily K member 3 (Rattus norvegicus), sequence (O54912 whole entry, looked up): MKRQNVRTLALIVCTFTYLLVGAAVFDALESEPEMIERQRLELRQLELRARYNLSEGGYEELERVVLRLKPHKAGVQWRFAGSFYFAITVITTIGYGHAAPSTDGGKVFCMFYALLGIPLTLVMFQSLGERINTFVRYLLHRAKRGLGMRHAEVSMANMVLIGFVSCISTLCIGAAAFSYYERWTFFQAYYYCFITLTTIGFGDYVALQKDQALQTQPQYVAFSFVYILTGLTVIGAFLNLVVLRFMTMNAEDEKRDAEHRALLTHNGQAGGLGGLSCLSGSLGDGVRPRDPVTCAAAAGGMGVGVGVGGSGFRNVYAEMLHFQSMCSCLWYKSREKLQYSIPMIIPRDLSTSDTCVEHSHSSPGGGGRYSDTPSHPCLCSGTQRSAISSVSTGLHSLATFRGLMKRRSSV

For the molecule `COc1cccc(-c2n[nH]c(=S)n2C(C)C2CC3CCC2C3)c1` (stereo unspecified), the 50% inhibitory concentration (IC50) was 1.29 µM.

By IC50 is commonly meant the concentration that inhibits the measured activity by half.
